KCNQ1 pot: potentiates or activates the human KCNQ1 potassium channel | P51787 | CHO-K1 KCNQ1, thallium flux FluxOR fluorescence; stronger effect = higher value | B-score at 10 µM | 310,000 compounds, 0.35% hits | AID 2648;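 active = fluorescence ratio B-score, a plate-corrected score, at least three library SD, with initial intensity B-score within 5 SD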
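Test system: CHO-K1 cells stably expressing KCNQ1 / Medium: assay buffer / Also added: depolarizing K+/Tl+ stimulus, K2SO4 and Tl2SO4 each 12.5 mM in 5x stock / Incubation: 90 min dye loading and 20 min compound exposure, both at room temperature / Signal: thallium influx via FluxOR fluorescence, kinetic imaging / Evaluation: B score of baseline-normalized fluorescence ratio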
KCNK3 inh: human KCNK3 channel inhibition, primary screen. O14649. CHO-KCNK3 thallium flux, FluxOR fluorescence; stronger effect = lower value. B-score at 10 µM. 340,000 compounds, 0.84% hits;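 active = B-score under library mean minus 4 SD, starting fluorescence ratio at most library mean plus 5 SD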;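 also: more negative B-score means stronger inhibition of thallium flux through KCNK3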
Target sequence (O14649 whole entry, looked up): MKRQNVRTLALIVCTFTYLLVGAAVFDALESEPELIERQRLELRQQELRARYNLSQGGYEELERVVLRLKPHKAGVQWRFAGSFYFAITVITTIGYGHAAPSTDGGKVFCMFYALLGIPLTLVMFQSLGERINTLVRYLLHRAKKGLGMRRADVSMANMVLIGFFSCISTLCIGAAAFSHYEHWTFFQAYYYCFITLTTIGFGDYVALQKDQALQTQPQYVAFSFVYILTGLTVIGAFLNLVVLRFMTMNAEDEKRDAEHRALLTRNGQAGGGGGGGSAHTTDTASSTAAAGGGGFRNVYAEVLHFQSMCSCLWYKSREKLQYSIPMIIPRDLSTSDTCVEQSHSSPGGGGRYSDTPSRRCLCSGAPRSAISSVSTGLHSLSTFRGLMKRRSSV
KCNK9 block: blocks the human KCNK9 two-pore domain potassium channel. Q9NPC2. HEK293 KCNK9, FluxOR thallium flux fluorescence; stronger effect = lower value. B-score at 10 µM. 310,000 compounds, 1.2% hits;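 active = ratio B-score over 3 SD below the library mean, with starting fluorescence within 5 SD of its mean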;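 also: negative B-score means less thallium flux so channel inhibition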
Target sequence (Q9NPC2 whole entry, looked up, the tested form may be a part): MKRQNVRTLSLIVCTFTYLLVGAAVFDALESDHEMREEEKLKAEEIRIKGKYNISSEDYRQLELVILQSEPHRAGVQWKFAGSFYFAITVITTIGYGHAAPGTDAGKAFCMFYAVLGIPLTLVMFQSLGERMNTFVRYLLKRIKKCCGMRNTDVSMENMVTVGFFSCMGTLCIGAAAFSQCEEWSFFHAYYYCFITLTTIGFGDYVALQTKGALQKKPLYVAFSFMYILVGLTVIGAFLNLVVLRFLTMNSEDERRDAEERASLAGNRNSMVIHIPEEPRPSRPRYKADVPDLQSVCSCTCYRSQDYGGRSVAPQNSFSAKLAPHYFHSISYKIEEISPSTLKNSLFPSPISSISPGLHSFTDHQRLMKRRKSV
KCNQ1 block: blocks the human KCNQ1 potassium channel; P51787; CHO-K1 KCNQ1, FluxOR thallium flux fluorescence; stronger effect = higher value; B-score at 10 µM; 310,000 compounds, 1.3% hits; AID 2642;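 active = compounds whose thallium flux B-score, printed positive for inhibition, exceeds three library SD while starting fluorescence stays within three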;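 also: channel opened by potassium depolarization with thallium stimulus after 20 min compound exposure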
hERG protect: hERG (human) protection from proarrhythmic block; Q12809; CHO-hERG, FluxOR thallium flux, dofetilide IC70 present; activation (rescue from dofetilide block), less the hit threshold, % at 10 µM; 310,000 compounds, 0.51% hits; AID 1511;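 active = activation above the mean of controls blocked by dofetilide plus 5 SD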;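 also: thallium influx through hERG after potassium depolarization seen as dye fluorescence rise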
Cl transport mod: modulates chloride dependent transport by human KCC2; Q9H2X9; KCC2 cells, thallium flux FluoZin-2 fluorescence; B-score of Tl+ flux slope (higher = more flux/activation; lower = inhibition) at 10 µM; 190,000 compounds, 2.2% hits; AID 1456;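 active = thallium flux slope and its plate-corrected score both differing from the plate sample mean at a set confidence after two filtering rounds, in either direction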;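 also: slope of fluorescence scaled to starting intensity during 10 to 20 s after thallium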
KCC2 sec1: KCC2 (human) modulation, secondary assay. 3,700 compounds, 15% hits. shares compounds with Cl transport mod. AID 1713. HEK293-KCC2, thallium flux, FluoZin2 fluorescence; stronger effect = higher value. normalised thallium flux (F/F0 slope) at 10 µM;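 active = thallium flux slope above the same plate's solvent-only control mean plus 3 SD; inconclusive = the two replicate wells disagree; inactive = no significant difference from solvent-only control wells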
KCC2 bumet counter: bumetanide-insensitive thallium flux in KCC2 cells with ouabain, counter-screen; 3,700 compounds, 49% hits; normalized thallium flux at 10 µM; shares compounds with Cl transport mod; HEK293-KCC2 + bumetanide/ouabain, thallium flux FluoZin2; stronger effect = higher value;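 active = thallium entry rate above the same plate's blocked-transporter control wells by more than 3 SD; inconclusive = the two repeat wells disagree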;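 also: raw slope of fluorescence over initial fluorescence between 10 and 20 s after thallium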
KCC2 sec2: confirmation of human KCC2 transport modulators; 3,700 compounds, 23% hits; shares compounds with Cl transport mod; normalized thallium flux at 10 µM; HEK293-KCC2, thallium flux FluoZin2 fluorescence; actives lie on both sides; F/F0 rise rate, 10–20 s post-thallium; AID 1715;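 active = thallium flux slope more than 3 SD above or below the plate's solvent-only control mean, mostly below; inconclusive = the two repeat wells disagreed; inactive = no significant shift from solvent-only controls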;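 also: raw slope with 0.1% DMSO as baseline and bumetanide as block control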
HEK293 Tl flux: parental HEK flux effect, counter-screen | shares compounds with Cl transport mod | HEK293 parental cells, thallium flux FluoZin2, ouabain; baseline-ratio fluorescence slope, 10–20 s after thallium | thallium flux rate (normalised fluorescence) at 10 µM | 3,700 compounds, 46% hits;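 active = thallium flux rate significantly above the same plate's solvent-only control wells, beyond their mean plus 3 SD; inconclusive = the two replicate wells gave conflicting results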
KCC2 retest ouab: modulates human KCC2 on retest with ouabain; shares compounds with Cl transport mod; HEK293-KCC2, thallium flux FluoZin2 fluorescence; bidirectional: low = inhibitor, high = activator; raw Tl+ flux slope (below DMSO = inhibition, above = activation) at 10 µM; 3,700 compounds, 48% hits; AID 1717;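 active = thallium flux slope beyond 3 SD from same-plate DMSO control mean in most replicates, usually higher, sometimes lower; inconclusive = repeat tests gave conflicting results; inactive = no significant difference from controls in most replicates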;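 also: slope of initial-normalized fluorescence between seconds 10 and 20 after thallium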
HEK293 Tl flux2: acts in parental HEK cells, second KCC2 counter-screen; shares compounds with Cl transport mod; 3,700 compounds, 33% hits; HEK293 parental, thallium flux FluoZin-2 fluorescence slope; thallium flux slope at 10 µM;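 active = thallium flux slope above the same plate's solvent-control mean plus 3 SD in both duplicate wells; inconclusive = duplicate wells that disagreed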;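 also: run without ouabain in cells lacking the KCC2 cotransporter; slope of fluorescence scaled to its starting value between 10 and 20 s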
KCNK9 block conf: confirmation of human KCNK9 potassium channel inhibitors | shares compounds with KCNK9 block | HEK293 KCNK9 cells, FluxOR thallium flux fluorescence | inhibition, % at 10 µM | 4,900 compounds, 43% hits | AID 492992;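 active = thallium signal inhibited by more than 5 SD of the compound-free buffer control wells, on both duplicate plates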;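 also: 0% = assay buffer control wells without compound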
Kir21 sel: tests whether KCNK9 modulators also affect mouse Kir2.1 | inhibition, % at 10 µM | shares compounds with KCNK9 block | 4,900 compounds, 4% hits | Kir2.1 cells, FluxOR thallium flux fluorescence;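 active = thallium signal drop more than 5 SD beyond the mean of the no-compound control wells, seen in both duplicate plates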;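 also: signal is fluorescence rise after thallium addition divided by baseline fluorescence; plate controls were assay buffer only for no effect and full block by chlorpromazine control for full effect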
HEK293 Tl ctr: non-induced cell nonspecific activity of KCNK9 modulators. shares compounds with KCNK9 block. non-induced KCNK9-HEK293, FluxOR thallium flux. inhibition, % at 10 µM. 4,900 compounds, 40% hits;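 active = thallium signal drop beyond 5 SD of the untreated control mean, on both duplicate plates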;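 also: plate controls were buffer only IC0 wells for no effect and SID17386958 at its maximal inhibitory level for full effect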
KCNK3 confirm: human KCNK3 channel inhibition, confirmation assay; shares compounds with KCNK3 inh; CHO-KCNK3 thallium flux, FluxOR fluorescence; 0% buffer, 100% carvedilol maximal block; ratio percent of control, % at 10 µM; 2,400 compounds, 99% hits;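 active = ratio percent of control, averaged over triplicates, above buffer control mean plus 5 SD, cut at about 64% in these data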;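 also: ratio is the fluorescence rise from min to max over baseline after thallium stimulus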
KCNK3 uninduced: counter-screen for KCNK3 inhibitors: effect in non-induced cells; shares compounds with KCNK3 inh; non-induced KCNK3 parental cells, FluxOR thallium flux; stronger effect = lower value; thallium flux ratio (lower = more inhibition) at 10 µM; 2,400 compounds, 40% hits;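 active = thallium flux ratio, averaged over three wells, more than 5 SD below the buffer control mean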;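 also: host cells are CHO cells without KCNK3 induction; ratio is peak minus trough fluorescence over baseline then normalized to buffer controls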
* hit, by the source's call; i = inactive; ? = inconclusive; · = no result shown. The list is not random: actives were taken first. Their share in the collection is about 4.1%.

SMILES | KCNQ1 pot | KCNK3 inh | KCNK9 block | KCNQ1 block | hERG protect | Cl transport mod | KCC2 sec1 | KCC2 bumet counter | KCC2 sec2 | HEK293 Tl flux | KCC2 retest ouab | HEK293 Tl flux2 | KCNK9 block conf | Kir21 sel | HEK293 Tl ctr | others
Cc1ccc(SCC(=O)NCCSCc2ccccc2)cc1 | i | i | i | i | -10 | -1.8 | · | · | · | · | · | · | i | i | i
O=C(C1CCCN(S(=O)(=O)c2cccc3nsnc23)C1)N1CCc2ccccc21 (stereo not drawn) | i | i | i | i | -8 | · | 0.0065 | 0.0071 | 0.031 | ? | 0.024 | 0.011 | i | i | i
Cc1ccc(COc2ccccc2-c2cc(C(=O)N/N=C/c3cccnc3)[nH]n2)cc1 | i | -12* | -19* | i | -15 | -5.5* | 0.0064 | 0.0055 | ? | ? | 0.012* | 0.011 | 64%* | i | 26%* | KCNK3 confirm=118*;KCNK3 uninduced=i
CC/C(=N/Nc1cccc(Cl)c1)c1cnnc(SC)n1 | i | i | i | i | -4 | 0.42 | · | · | · | · | · | · | · | · | ·
O=C(COC(=O)COc1ccccc1)NCc1ccc2c(c1)OCO2 | · | i | · | · | · | · | · | · | · | · | · | · | · | · | ·
O=C(CN1CCN(c2ccccc2)CC1)Nc1ccncc1 | i | i | i | i | -1 | · | · | · | · | · | · | · | · | · | ·
COCCN1C(=O)/C(=C/c2ccc(OCc3ccc(C(=O)O)cc3)c(OC)c2)SC1=Nc1ccccc1 | i | i | i | i | -33 | -5.7* | 0.0074 | 0.0051 | 0.022* | 0.0066 | 0.013* | 0.0094 | i | i | i
Clc1cccc(-c2nnc(SC/C=C/c3ccccc3)n2Cc2ccco2)c1 | i | -12* | -15* | i | -13 | -3.3* | 0.0052 | ? | 0.03 | 0.0059* | 0.015* | ? | 44%* | 74%* | 38%* | KCNK3 confirm=110*;KCNK3 uninduced=0.15*
N#Cc1nc(COc2ccccc2F)oc1NCCc1ccccc1 | i | -10* | i | i | -8 | · | 0.0053 | ? | 0.025* | 0.0064* | 0.014* | 0.01 | · | · | · | KCNK3 confirm=102*;KCNK3 uninduced=i
CCOc1ccc(S(=O)(=O)Nc2cc(C)ccn2)c2ccccc12 | i | i | i | i | -15 | 0.47 | · | · | · | · | · | · | i | i | i
CCCCCCCCCCCC(=O)NC(Cc1ccc(OC)c([N+](=O)[O-])c1)C(=O)O (stereo not drawn) | i | i | i | i | -13 | -0.055 | · | · | · | · | · | · | i | i | i
O=C(Nc1nc(-c2cccs2)cs1)c1ccc(Cl)s1 | i | -23* | i | i | 4 | 3.1* | 0.0085 | 0.015* | 0.028 | 0.0086* | 0.021 | 0.0098 | · | · | · | KCNK3 confirm=86*;KCNK3 uninduced=i
CC(C)(C)c1nc(SCC(=O)NCc2ccco2)c2ccccc2n1 | i | i | i | i | -5 | 1.1 | · | · | · | · | · | · | · | · | ·
Cc1ccc(S(=O)(=O)N2CCN(C(=O)CSc3ncc(C(F)(F)F)cc3Cl)CC2)cc1 | i | i | i | i | -6 | · | · | · | · | · | · | · | i | i | i
CCCCCCCCC(=O)NNC(=O)c1c(O)c2ccccc2n(CCC)c1=O | i | i | i | i | -11 | 6.3* | 0.007 | 0.012* | 0.032 | 0.015* | 0.023 | ? | i | i | i
CC(C)Oc1ccc(CNC(=O)c2ccc3c(c2)N(C)CCS3)cc1 | i | i | i | i | -15 | · | · | · | · | · | · | · | i | i | i
CC/C(=N\NC(=S)Nc1cccc(C)c1)c1ccccc1 | 12* | i | i | i | 6.9* | 34* | 0.021* | 0.1* | 0.038 | ? | 0.067* | 0.028* | i | i | i
CCCOC(=O)Cn1cnc2scc(-c3ccc(OC)cc3)c2c1=O | i | i | i | i | -7 | · | · | · | · | · | · | · | i | i | i
Nc1ncnc(N(c2ccccc2)C2CCCCC2)c1[N+](=O)[O-] | i | i | i | i | -14 | · | · | · | · | · | · | · | · | · | ·
Cc1sc2nc(SCc3nnc(-c4cccs4)o3)n(C3CCCC3)c(=O)c2c1C | i | -12* | i | 8* | -9 | 10* | 0.017* | 0.046* | 0.034 | 0.019* | 0.031 | 0.014* | · | · | · | KCNK3 confirm=79*;KCNK3 uninduced=i
Cc1ccc2c(c1)nnn2C1CCN(S(=O)(=O)c2cccc(S(=O)(=O)N(C)C)c2)CC1 | i | i | i | i | -2 | · | 0.0069 | 0.0057 | ? | 0.0064 | ? | 0.0095 | · | · | ·
CC1=CC2=NC(=O)/C(=C/c3coc4ccc(Cl)cc4c3=O)C(=N)N2O1 | i | -9.2* | i | 10* | -13 | -9.5* | 0.004* | -0.0043* | 0.015* | 0.00044* | 0.0026* | 0.0026* | · | · | · | KCNK3 confirm=134*;KCNK3 uninduced=0.087*
CCCNC(=O)c1onc(CSc2ccc(Cl)cc2)c1C(=O)NCCC(C)C | i | i | i | i | -8 | · | · | · | · | · | · | · | i | i | i
